{"source": "ChEMBL document CHEMBL1149585", "about": "“Toward the development of chemoprevention agents. Part 1: Design, synthesis, and anti-inflammatory activities of a new class of 2,5-disubstituted-dioxacycloalkanes” (Bioorg Med Chem, 2007)", "key": {"Mus musculus [1]": {"tested_on": "Mus musculus", "test": "Antiinflammatory activity against xylene-induced ear edema in Kunming mouse assessed as edema weight at 20 mg/kg, po after 2 hrs relative to control", "type": "functional", "method_in_brief": "(§1)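 Male Kunming mice (groups of 12; n = 11 per table footnote) were dosed orally as a suspension in 0.5% CMC, with CMC vehicle and positive control groups. After 30 min, 0.03 ml xylene went on both surfaces of the right ear, with the left ear as control. Mice were killed 2 h later. 7 mm ear punches were weighed, and edema was taken as right minus left weight. Groups were compared by one-way ANOVA, p < 0.05.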"}, "Mus musculus [2]": {"tested_on": "Mus musculus", "test": "Toxicity in mouse assessed as tail bleeding time at 200 mg/kg, po after 45 mins", "type": "organism-based", "set-up": "dose 200 mg/kg, route oral", "conditions": "in vivo, 0.75 h", "method_in_brief": "(§2)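 Male mice (18–22 g) were dosed orally, and bleeding time was recorded before dosing and at each post-dose time. Each mouse was held in a tube with its tail protruding, and a 2 mm tail cut was made. Blood was wiped away with tissue every 30 s until bleeding ceased, and the time was recorded. The comparison group received NS.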"}, "Mus musculus [3]": {"tested_on": "Mus musculus", "test": "Toxicity in mouse assessed as tail bleeding time at 200 mg/kg, po after 90 mins", "type": "organism-based", "set-up": "dose 200 mg/kg, route oral", "conditions": "in vivo, 1.5 h", "method_in_brief": "as §2"}, "Mus musculus [4]": {"tested_on": "Mus musculus", "test": "Inhibition of xylene-induced ear edema in Kunming mouse at 20 mg/kg, po after 2 hrs relative to control", "type": "functional", "method_in_brief": "as §1"}, "Mus musculus [5]": {"tested_on": "Mus musculus", "test": "Toxicity in mouse assessed as tail bleeding time at 200 mg/kg, po after 30 mins", "type": "organism-based", "set-up": "dose 200 mg/kg, route oral", "conditions": "in vivo, 0.5 h", "method_in_brief": "as §2"}, "Mus musculus [6]": {"tested_on": "Mus musculus", "test": "Toxicity in mouse assessed as tail bleeding time at 200 mg/kg, po after 60 mins", "type": "organism-based", "set-up": "dose 200 mg/kg, route oral", "conditions": "in vivo, 1 h", "method_in_brief": "as §2"}, "Mus musculus [7]": {"tested_on": "Mus musculus", "test": "Antiinflammatory activity against xylene-induced ear edema in Kunming mouse assessed as edema weight at 30 mg/kg, po after 2 hrs relative to control", "type": "functional", "method_in_brief": "as §1"}, "Mus musculus [8]": {"tested_on": "Mus musculus", "test": "Inhibition of xylene-induced ear edema in Kunming mouse at 30 mg/kg, po after 2 hrs relative to control", "type": "functional", "method_in_brief": "as §1"}}}
{"smiles": "O=Cc1ccc(Cl)cc1", "values": [{"measurement": "Activity", "setting": "Mus musculus [1]", "value": 3.8, "unit": "mg"}]}
{"smiles": "O=Cc1ccc([N+](=O)[O-])cc1", "values": [{"measurement": "Activity", "setting": "Mus musculus [1]", "value": 3.39, "unit": "mg"}]}
{"smiles": "Cc1ccc(C=O)cc1", "values": [{"measurement": "Activity", "setting": "Mus musculus [1]", "value": 3.72, "unit": "mg"}]}
{"smiles": "C[C@@H](O)[C@H](CO)NC(=O)c1ccccc1", "values": [{"measurement": "Activity", "setting": "Mus musculus [1]", "value": 3.32, "unit": "mg"}]}
{"smiles": "O=C(N[C@H](CO)CCCO)c1ccccc1", "values": [{"measurement": "Activity", "setting": "Mus musculus [1]", "value": 3.38, "unit": "mg"}]}
{"smiles": "O=C(N[C@H]1CO[C@@H](c2ccc(Cl)cc2)OC1)c1ccccc1", "values": [{"measurement": "Activity", "setting": "Mus musculus [2]", "value": 118.9, "unit": "s"}, {"measurement": "Activity", "setting": "Mus musculus [3]", "value": 119.4, "unit": "s"}, {"measurement": "inhibition in vivo at 20 mg/kg", "setting": "Mus musculus [4]", "value": 28.5, "unit": "%"}, {"measurement": "Activity", "setting": "Mus musculus [5]", "value": 118, "unit": "s"}, {"measurement": "Activity", "setting": "Mus musculus [6]", "value": 120.9, "unit": "s"}]}
{"smiles": "O=C(N[C@H]1CO[C@@H](c2cccc([N+](=O)[O-])c2)OC1)c1ccccc1", "values": [{"measurement": "Activity", "setting": "Mus musculus [2]", "value": 118.2, "unit": "s"}, {"measurement": "Activity", "setting": "Mus musculus [3]", "value": 120.2, "unit": "s"}, {"measurement": "inhibition in vivo at 20 mg/kg", "setting": "Mus musculus [4]", "value": 42.9, "unit": "%"}, {"measurement": "Activity", "setting": "Mus musculus [5]", "value": 119.3, "unit": "s"}, {"measurement": "Activity", "setting": "Mus musculus [6]", "value": 119.1, "unit": "s"}]}
{"smiles": "C[C@@H]1O[C@@H](c2ccc(Cl)cc2)OC[C@H]1NC(=O)c1ccccc1", "values": [{"measurement": "Activity", "setting": "Mus musculus [2]", "value": 118.9, "unit": "s"}, {"measurement": "Activity", "setting": "Mus musculus [3]", "value": 118.7, "unit": "s"}, {"measurement": "inhibition in vivo at 20 mg/kg", "setting": "Mus musculus [4]", "value": 56.4, "unit": "%"}, {"measurement": "Activity", "setting": "Mus musculus [5]", "value": 118.3, "unit": "s"}, {"measurement": "Activity", "setting": "Mus musculus [6]", "value": 118.5, "unit": "s"}]}
{"smiles": "C[C@@H]1O[C@@H](c2ccc([N+](=O)[O-])cc2)OC[C@H]1NC(=O)c1ccccc1", "values": [{"measurement": "Activity", "setting": "Mus musculus [2]", "value": 119.2, "unit": "s"}, {"measurement": "Activity", "setting": "Mus musculus [3]", "value": 118.9, "unit": "s"}, {"measurement": "inhibition in vivo at 20 mg/kg", "setting": "Mus musculus [4]", "value": 57.4, "unit": "%"}, {"measurement": "Activity", "setting": "Mus musculus [5]", "value": 118.4, "unit": "s"}, {"measurement": "Activity", "setting": "Mus musculus [6]", "value": 117.2, "unit": "s"}]}
{"smiles": "O=C/C=C/c1ccccc1", "values": [{"measurement": "Activity", "setting": "Mus musculus [1]", "value": 3.4, "unit": "mg"}]}
{"smiles": "O=C(N[C@H]1CO[C@H](c2ccc(Cl)cc2)OC1)c1ccccc1", "values": [{"measurement": "Activity", "setting": "Mus musculus [2]", "value": 118.9, "unit": "s"}, {"measurement": "Activity", "setting": "Mus musculus [3]", "value": 119.6, "unit": "s"}, {"measurement": "inhibition in vivo at 20 mg/kg", "setting": "Mus musculus [4]", "value": 47.4, "unit": "%"}, {"measurement": "Activity", "setting": "Mus musculus [5]", "value": 119, "unit": "s"}, {"measurement": "Activity", "setting": "Mus musculus [6]", "value": 118.7, "unit": "s"}]}
{"smiles": "O=C(Cc1ccccc1)NC(CO)CO", "values": [{"measurement": "Activity", "setting": "Mus musculus [1]", "value": 3.88, "unit": "mg"}]}
{"smiles": "Cc1ccc([C@H]2OC[C@@H](NC(=O)c3ccccc3)[C@H](C)O2)cc1", "values": [{"measurement": "Activity", "setting": "Mus musculus [2]", "value": 121, "unit": "s"}, {"measurement": "Activity", "setting": "Mus musculus [3]", "value": 118.7, "unit": "s"}, {"measurement": "inhibition in vivo at 20 mg/kg", "setting": "Mus musculus [4]", "value": 46.1, "unit": "%"}, {"measurement": "Activity", "setting": "Mus musculus [5]", "value": 120.9, "unit": "s"}, {"measurement": "Activity", "setting": "Mus musculus [6]", "value": 119.8, "unit": "s"}]}
{"smiles": "C[C@@H]1O[C@@H](c2cccc([N+](=O)[O-])c2)OC[C@H]1NC(=O)c1ccccc1", "values": [{"measurement": "Activity", "setting": "Mus musculus [2]", "value": 119.2, "unit": "s"}, {"measurement": "Activity", "setting": "Mus musculus [3]", "value": 118.3, "unit": "s"}, {"measurement": "inhibition in vivo at 20 mg/kg", "setting": "Mus musculus [4]", "value": 42, "unit": "%"}, {"measurement": "Activity", "setting": "Mus musculus [5]", "value": 118.9, "unit": "s"}, {"measurement": "Activity", "setting": "Mus musculus [6]", "value": 117.4, "unit": "s"}]}
{"smiles": "O=C(NC(CO)CO)c1ccccc1", "values": [{"measurement": "Activity", "setting": "Mus musculus [1]", "value": 3.25, "unit": "mg"}]}
{"smiles": "O=C(N[C@H]1CO[C@@H](c2ccc([N+](=O)[O-])cc2)OC1)c1ccccc1", "values": [{"measurement": "Activity", "setting": "Mus musculus [2]", "value": 118.7, "unit": "s"}, {"measurement": "Activity", "setting": "Mus musculus [3]", "value": 119.4, "unit": "s"}, {"measurement": "inhibition in vivo at 20 mg/kg", "setting": "Mus musculus [4]", "value": 44.2, "unit": "%"}, {"measurement": "Activity", "setting": "Mus musculus [5]", "value": 119.4, "unit": "s"}, {"measurement": "Activity", "setting": "Mus musculus [6]", "value": 120.6, "unit": "s"}]}
{"smiles": "O=C(N[C@H](CO)CCO)c1ccccc1", "values": [{"measurement": "Activity", "setting": "Mus musculus [1]", "value": 4.01, "unit": "mg"}]}
{"smiles": "CC(O)C(CO)NC(=O)Cc1ccccc1", "note": "(single isomer, unassigned)", "values": [{"measurement": "Activity", "setting": "Mus musculus [1]", "value": 3.35, "unit": "mg"}]}
{"smiles": "O=C(Cc1ccccc1)NC(CO)CCCO", "note": "(single isomer, unassigned)", "values": [{"measurement": "Activity", "setting": "Mus musculus [1]", "value": 3.53, "unit": "mg"}]}
{"smiles": "O=C(Cc1ccccc1)NC(CO)CCO", "note": "(single isomer, unassigned)", "values": [{"measurement": "Activity", "setting": "Mus musculus [1]", "value": 3.44, "unit": "mg"}]}
{"smiles": "O=Cc1cccc([N+](=O)[O-])c1", "note": "[3-NITROBENZALDEHYDE]", "values": [{"measurement": "Activity", "setting": "Mus musculus [1]", "value": 3.5, "unit": "mg"}]}
{"smiles": "CC(=O)Oc1ccccc1C(=O)O", "note": "[ASPIRIN]", "values": [{"measurement": "Activity", "setting": "Mus musculus [7]", "value": 1.85, "unit": "mg"}, {"measurement": "inhibition in vivo at 30 mg/kg", "setting": "Mus musculus [8]", "value": 40.7, "unit": "%"}]}
{"smiles": "O=Cc1ccccc1", "note": "[BENZALDEHYDE]", "values": [{"measurement": "Activity", "setting": "Mus musculus [1]", "value": 3.45, "unit": "mg"}]}
